Measurements from ChEMBL document CHEMBL3244028, “Synthesis and antiinflammatory activity of 6,11-dihydro-11-oxodibenzo[b,e]thiepinalkanoic acids and related compounds” (J Med Chem, 1978).

Legend:
[1] = system: Rattus norvegicus; assay: Antiinflammatory activity in rat assessed as inhibition of carrageenan-induced paw edema compound administered orally 1 hr prior challenge relative to phenylbutazone; assay type: functional
Outline: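 Female rats, 80-90 g, given test agent in "Government diluting fluid" 1 h before carrageenan injection into one hind paw. Rats killed 4 h after dosing; both hind paws excised and weighed. Potency relative to phenylbutazone read from dose-response plots of percent weight increase of inflamed over noninflamed paw. Usually at least three doses, six rats per dose.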

[2] = system: Mus musculus; assay: Analgesic activity in mouse assessed as inhibition of phenylquinone-induced writhing administered orally 20 mins prior challenge relative to aspirin; assay type: functional
Outline: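 Male mice, 18-20 g, dosed orally in "Government diluting fluid" vehicle, then given phenylquinone intraperitoneally 20 min later. Writhing observed over the following 10 min. Eight to ten mice per dose. Potency relative to aspirin taken from dose-response plots.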

[3] = system: Rattus norvegicus; assay: Antiinflammatory activity in rat assessed as inhibition of cotton pellet granuloma at 0.5 to 4 mg/kg/day, po administered for 7 days starting same day of challenge measured on day 7 relative to indomethacin; assay type: functional
Outline: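 Cotton pellet granuloma in rats, by a modification of Meier's method. Vehicle "Government diluting fluid".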

[4] = system: Rattus norvegicus; assay: Antiinflammatory activity in rat arthritis model assessed as inhibition of Freund's adjuvant-induced swelling compound administered orally bid for 17 days starting on day 1 of challenge measured on day 18 relative to naproxen; assay type: functional
[5] = system: Canis familiaris; assay: Toxicity in dog assessed as emesis at 5 mg/kg, po administered as single dose; assay type: organism-based, Canis lupus familiaris; parameters: dose 5 mg/kg, route oral; settings: in vivo
Outline: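 Dogs given one oral dose (5, 10 or 30 mg/kg). Animals watched for signs of gastrointestinal intolerance, including emesis.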

[6] = species on record: Rattus norvegicus; assay: Toxicity in rat assessed as gastric irritation (erosion) in starved rats; settings: in vivo

SMILES: O=C(O)Cc1ccc2c(c1)C=Cc1ccccc1O2
- fold change (FC) [1]: <0.4
- fold change (FC) [2]: 0.3

SMILES: O=C(O)Cc1ccc2c(c1)C(=O)c1ccccc1CS2
- fold change (FC) [1]: 0.3
- fold change (FC) [2]: 1.5

SMILES: C1CCC(NC2CCCCC2)CC1.CCC(C(=O)O)c1ccc2c(c1)SCc1ccccc1C2=O (stereo not given)
- fold change (FC) [1]: 20
- fold change (FC) [2]: 4

SMILES: O=C(O)Cc1ccc2c(c1)SCc1ccccc1C2
- fold change (FC) [1]: 2
- fold change (FC) [2]: 1

SMILES: O=C(O)Cc1ccc2c(c1)S(=O)(=O)Cc1ccccc1C2=O
- fold change (FC) [1]: <0.2
- fold change (FC) [2]: 0.2

SMILES: O=C(O)Cc1cccc2c1SCc1ccccc1C2=O
- fold change (FC) [1]: <0.4

SMILES: O=C(O)Cc1ccc2c(c1)CSc1ccccc1C2=O
- fold change (FC) [1]: 1
- fold change (FC) [2]: 1

SMILES: C1CCC(NC2CCCCC2)CC1.CC(C(=O)O)c1ccc2c(c1)CSc1ccccc1C2=O (stereo not given)
- fold change (FC) [1]: 2
- fold change (FC) [2]: 2.5

SMILES: O=C(O)Cc1ccc2c(c1)SCc1sccc1C2=O
- fold change (FC) [1]: 4
- fold change (FC) [2]: 4

SMILES: O=C(O)Cc1ccc2c(c1)CC(=O)c1ccccc1S2
- fold change (FC) [1]: 0.4
- fold change (FC) [2]: 1

SMILES: O=C(O)Cc1ccc2c(c1)C=Cc1ccccc1S2
- fold change (FC) [1]: 2
- fold change (FC) [2]: <1

SMILES: O=C(O)Cc1ccc2c(c1)CCc1ccccc1S2
- fold change (FC) [1]: 7
- fold change (FC) [2]: 3
- fold change (FC) [3]: 0.07
- fold change (FC) [4]: 0.5

SMILES: O=C(O)Cc1ccc2c(c1)C=Cc1ccccc1S2(=O)=O
- fold change (FC) [1]: 0.4
- fold change (FC) [2]: 0.4

SMILES: O=C(O)Cc1ccc2c(c1)CCc1ccccc1S2(=O)=O
- fold change (FC) [1]: 0.4
- fold change (FC) [2]: 1

SMILES: O=C(O)Cc1ccc2c(c1)CC(=O)c1ccccc1O2
- fold change (FC) [1]: <0.6
- fold change (FC) [2]: <0.2

SMILES: O=C(O)Cc1ccc2c(c1)CCc1ccccc1O2
- fold change (FC) [1]: 0.4
- fold change (FC) [2]: 1

SMILES: O=C(O)Cc1ccc2c(c1)Sc1ccccc1C(=O)C2
- fold change (FC) [1]: 0.4
- fold change (FC) [2]: 1

SMILES: O=C(O)Cc1ccc2c(c1)Sc1ccccc1C=C2
- fold change (FC) [1]: <0.2
- fold change (FC) [2]: <1

SMILES: O=C(O)Cc1ccc2c(c1)Sc1ccccc1CC2
- fold change (FC) [1]: 0.2
- fold change (FC) [2]: 2

SMILES: CC(C(=O)O)c1ccc2c(c1)SCc1ccccc1C2=O (racemic)
- fold change (FC) [1]: 115
- fold change (FC) [2]: 20
- fold change (FC) [3]: 2
- fold change (FC) [4]: 70
- Activity [5]: Toxic
- ED50 [6]: 2 mg/kg

SMILES: O=C(O)Cc1ccc2c(c1)SCc1ccccc1C2O (racemic)
- fold change (FC) [1]: <1
- fold change (FC) [2]: <0.3

SMILES: O=C(O)Cc1ccc2c(c1)[S+]([O-])Cc1ccccc1C2=O (racemic)
- fold change (FC) [1]: 0.5
- fold change (FC) [2]: <=0.5

SMILES: CC(C(=O)O)c1ccc2c(c1)SCc1sccc1C2=O (racemic)
- fold change (FC) [1]: 13
- fold change (FC) [2]: 20

SMILES: C1CCC(NC2CCCCC2)CC1.CC(C(=O)O)c1ccc2c(c1)CCc1ccccc1S2 (racemic)
- fold change (FC) [1]: 3
- fold change (FC) [2]: 5

SMILES: O=C(O)Cc1ccc2c(c1)CCc1ccccc1[S+]2[O-] (racemic)
- fold change (FC) [1]: <=0.2
- fold change (FC) [2]: 0.8

SMILES: O=C(O)Cc1ccc2c(c1)SCc1ccccc1C2=O [TIOPINAC]
- fold change (FC) [1]: 40
- fold change (FC) [2]: 14
- fold change (FC) [3]: 0.8
- fold change (FC) [4]: 10
- Activity [5]: Non-toxic
